Published values from different studies.
Compare with care: the assays were run in different laboratories.
KIT V559D/V654A: Mast/stem cell growth factor receptor Kit (KIT, Homo sapiens, UniProt P10721, V559D/V654A)
KIT V559D: Mast/stem cell growth factor receptor Kit (KIT, Homo sapiens, UniProt P10721, V559D)
KIT T670I/V559D: Mast/stem cell growth factor receptor Kit (KIT, Homo sapiens, UniProt P10721, T670I/V559D)
KIT L576P: Mast/stem cell growth factor receptor Kit (KIT, Homo sapiens, UniProt P10721, L576P)
KIT A829P: Mast/stem cell growth factor receptor Kit (KIT, Homo sapiens, UniProt P10721, A829P)
KIT D816V: Mast/stem cell growth factor receptor Kit (KIT, Homo sapiens, UniProt P10721, D816V)
KIT autoinhibited: Mast/stem cell growth factor receptor Kit, autoinhibited (KIT, Homo sapiens, UniProt P10721)
KIT D816H: Mast/stem cell growth factor receptor Kit (KIT, Homo sapiens, UniProt P10721, D816H)
KIT: Mast/stem cell growth factor receptor Kit (KIT, Homo sapiens, UniProt P10721)

Structure (SMILES)	target	observed	method	tested at	remaining binding [%]
O=C(NCCCN1CCOCC1)c1ccc(Nc2ncc(Cl)c(-c3ccc(Cl)s3)n2)cc1	KIT V559D/V654A	binding	competition with immobilised ligand	1 µM	9.9
COc1cnc(Nc2cccc(S(N)(=O)=O)c2)nc1N1CCN(c2ccccc2)CC1	KIT V559D	binding	competition with immobilised ligand	1 µM	94
CN1CCN(c2ccc(Nc3nccc(-c4cccc([N+](=O)[O-])c4)n3)cc2C(F)(F)F)CC1	KIT T670I/V559D	binding	–	10 µM	0.15
O=C(O)[C@H]1[C@H](Cn2nnc3ccccc3c2=O)CC[C@@H]1C(=O)c1ccc(OCCC2CCOCC2)cc1	KIT L576P	cell-free assay	competition with immobilised ligand	1 µM	96
C[C@@H](c1ccc(-n2cnc3c(N)ncnc32)cc1)N1CCc2nn(C)c(Cc3ccccc3)c2C1=O	KIT V559D/V654A	binding	competition with immobilised ligand	0.1 µM	78
O=C(NCCCN1CCOCC1)c1ccc(Nc2nccc(-c3cc4ccccc4s3)n2)cc1	KIT A829P	binding	competition with immobilised ligand	1 µM	36
CCN1CCN(Cc2ccc(C(=O)Nc3ccc(C)c(Oc4ccc5c(c4)CC(=O)N5)c3)cc2C(F)(F)F)CC1	KIT D816V	binding	competition with immobilised ligand	1 µM	81
COc1ccnn2ncc(-c3ccnc(N(C)C)n3)c12	KIT V559D/V654A	binding	–	1 µM	100
O=C(N1CCS(=O)(=O)CC1)N1C[C@H](c2ccc(OC(F)(F)F)cc2)C[C@H](c2nc(C3CC3)no2)C1	KIT V559D/V654A	cell-free assay	competition with immobilised ligand	1 µM	100
N#Cc1ccccc1CSc1nnc2c(n1)[nH]c1ccccc12	KIT T670I/V559D	binding	competition with immobilised ligand	10 µM	100
CCC(=O)N[C@@H]1CC[C@H](C(=O)N(C)c2ccc(-c3nc4ccccc4o3)cc2)C1	KIT autoinhibited	cell-free assay	competition with immobilised ligand	1 µM	93
N[C@H]1CCN(c2nccc(-c3cnn4ncccc34)n2)C1	KIT autoinhibited	binding	–	1 µM	0
CC(C)(C)c1ccc(-c2nc(CBr)nn2-c2cccc(O)c2)cc1	KIT T670I/V559D	cell-free assay	competition with immobilised ligand	10 µM	95
C[C@@H]1CCN(c2nccc(-c3cnn4ncccc34)n2)C1	KIT V559D/V654A	binding	–	1 µM	79
CN1CCN(c2ccc(Nc3nccc(-c4ccccc4)n3)cc2C(F)(F)F)CC1	KIT D816V	binding	–	10 µM	6.8
O=C(c1ccc(Nc2ncc(Cl)c(-c3cc4ccccc4s3)n2)cc1)N1CCC(N2CCCC2)CC1	KIT L576P	binding	competition with immobilised ligand	1 µM	4.5
CN(C)c1nccc(-c2cnn3ncccc23)n1	KIT A829P	binding	–	1 µM	81
Nc1ncc2c(n1)-c1c([nH]c3ccc(C#CC4CC4)cc13)CCCC2	KIT T670I/V559D	binding	competition with immobilised ligand	1 µM	94

Structure (SMILES)	target	observed	method	tested at	remaining binding [%]
Cc1cc(NC(=O)c2cccc(S(F)(F)(F)(F)F)c2)cc(-n2ccn3nc(-c4cccnc4)cc23)c1	KIT L576P	cell-free assay	competition with immobilised ligand	1 µM	100
CN(c1nccc(-c2cnn3ncccc23)n1)C1CC1	KIT autoinhibited	binding	–	1 µM	100
c1cncc(-c2cccc(Nc3nccc(NC4CCCCC4)n3)c2)c1	KIT A829P	binding	competition with immobilised ligand	10 µM	27
CN(CCCC(F)(F)F)c1nccc(-c2cnn3ncccc23)n1	KIT D816H	binding	–	1 µM	77
O=C(Nc1cccnn1)N1CC(C/C=C/c2cncc(Oc3ccc(C(F)(F)F)cn3)n2)C1	KIT D816V	cell-free assay	competition with immobilised ligand	1 µM	100
O=C(c1ccc(Nc2ncc(Cl)c(-c3ccc(Cl)s3)n2)cc1)N1CCC(N2CCCC2)CC1	KIT D816H	binding	competition with immobilised ligand	1 µM	7.7
O=C(NCc1ncc(C(F)(F)F)cc1Cl)c1ccc2c(c1)C1(CCS(=O)(=O)CC1)[C@H](C1CC1)N2S(=O)(=O)c1ccc(F)cc1	KIT	cell-free assay	competition with immobilised ligand	1 µM	100
CC1CCCN1c1nccc(-c2cnn3ncccc23)n1 (stereo not drawn)	KIT V559D	binding	–	1 µM	100
C=CC(=O)N1CCC(C(=O)NCC(=O)N2CCN(c3nc(-c4cnc(N)nc4C(F)F)nc(N4CCOCC4)n3)CC2)CC1	KIT	binding	competition with immobilised ligand	1 µM	93
O=C(Nc1c[nH]nc1C(=O)NC1CCNCC1)c1cc(F)cc(F)c1	KIT	binding	competition with immobilised ligand	1 µM	100
COc1cnc(Nc2cccc(S(N)(=O)=O)c2)nc1N1CCN(c2ccccc2)C(=O)C1	KIT V559D/V654A	binding	competition with immobilised ligand	1 µM	97
COc1ncc2cc3ccccc3nc2c1C#N	KIT D816V	cell-free assay	competition with immobilised ligand	5 µM	95
CN(C)c1nccc(-c2cnc3ncccn23)n1	KIT T670I/V559D	binding	–	1 µM	92
CCCCN(CCCC)C(=O)CN1C[C@H](c2cc(OC)c3c(c2)OCO3)[C@@H](C(=O)O)[C@@H]1CC(C)(C)CCC	KIT D816V	cell-free assay	competition with immobilised ligand	1 µM	100
CNC(=O)[C@@H]1CC[C@@H](n2c(-c3ccc4cnccc4c3)nc3ccc(C(=O)NCc4cccc(C(N)=O)c4)cc32)C1	KIT V559D/V654A	binding	competition with immobilised ligand	1 µM	96
O=C(NCC1CCOCC1)c1n[nH]cc1NC(=O)c1c(F)cccc1F	KIT V559D	binding	competition with immobilised ligand	1 µM	100
C[C@H](NC(=O)c1cnc2n1[C@](C)(Cc1ccc(C#N)cc1)C(=O)N2c1cc(Cl)c(F)c(Cl)c1)C(=O)NC1(c2ccccn2)CC1	KIT D816H	cell-free assay	competition with immobilised ligand	1 µM	100
Cc1cnc(Nc2ccc(C(=O)N3CCC(N4CCCC4)CC3)cc2)nc1-c1cc2ccccc2s1	KIT T670I/V559D	binding	competition with immobilised ligand	1 µM	10
